For series [1], the system named is Influenza A virus. The experiment in a line: Antiviral activity against Influenza A virus A/WSN/33(H1N1) infected in HEK293T-Gluc cells assessed as inhibition of virus infection at 10 uM pretreated for 2 hrs followed by viral infection and measured after 24 hrs by Gaussia luciferase reporter gene assay. Format: functional. The note with it: A/WSN/1933(H1N1), HEK-293T, time 26 hrs. The procedure, abridged: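 A single-concentration screen at 10 μM was run against A/WSN/33 (H1N1) in HEK293T-Gluc reporter cells. These cells carry a stably transfected pLenti6-Gluc construct expressing negative-strand Gaussia luciferase RNA that is converted to positive strand upon infection. Inhibition ratio of infection was read from Gluc activity.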
On the technique in general: In a reporter assay the amount or activity of a reporter protein is the signal.

The test system of series [2] is Influenza A virus. The experiment in a line: Antiviral activity against Influenza A virus A/WSN/33(H1N1) infected in HEK293T-Gluc cells pretreated for 2 hrs followed by viral infection and measured after 24 hrs by Gaussia luciferase reporter gene assay. The format is functional, organism-based. The conditions noted are these: A/WSN/1933(H1N1), HEK-293T. The essentials:
(§1)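 Reporter cells were HEK293T cells stably transfected with pLenti6-Gluc, which constitutively expresses negative-strand Gaussia luciferase RNA that becomes positive-strand on IAV infection. Cells were infected with A/WSN/33 or A/PR/8/1934 (H1N1). Antiviral activity was read as Gluc signal, and IC50 values were derived. Ribavirin served as positive control.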

Series [3] can be described thus: Cytotoxicity against human HEK293T cells assessed as reduction in cell viability after 48 hrs by CCK8 assay. The format is cell-based, HEK-293T. Background: Formazan colour is commonly taken as a measure of viable cells.
Series [4] in a line: Selectivity index, ratio of CC50 for human HEK293T cells to IC50 for Influenza A virus A/WSN/33(H1N1) infected in HEK293T-Gluc cells. The format is toxicity, cell-based. The conditions noted are these: read-out: Ratio CC50/IC50.
A short description of series [5]: Cytotoxicity against human A549 cells assessed as reduction in cell viability after 48 hrs by CCK8 assay. Format: cell-based.
Series [6] has as its system Influenza A virus. In words: Antiviral activity against Influenza A virus A/PR/8/34 (H1N1) infected in HEK293T-Gluc cells pretreated for 2 hrs followed by viral infection and measured after 24 hrs by Gaussia luciferase reporter gene assay. Format: functional, organism-based. The conditions noted are these: A/Puerto Rico/8/1934(H1N1), HEK-293T. The essentials:
as §1

In general, inhibition refers to the relative decrease from the control value, in per cent. By IC50 is commonly meant the midpoint of a concentration-inhibition curve. Usually CC50 stands for the concentration giving 50% cytotoxicity. As to `O=C(COc1cccc2ccccc12)Nc1ccc(F)cc1`, the inhibition at 10 µM with Influenza A virus [1] is 78%. Moreover, in the series on Influenza A virus [2], the IC50 came out at 5.22 µM. In addition, the CC50 at 48 h in series [3] is above 100 µM. For the same molecule, the selectivity ratio in series [4] is above 19.1.

For `O=C(CNc1nc(N2CCc3ccccc3C2)nc2ccccc12)Nc1ccc2ccccc2c1`, the IC50 with Influenza A virus [2] came out at 3.43 µM. Also, in series [3], the CC50 at 48 h is above 100 µM. Also, in series [4], the selectivity ratio was above 29.1.

As to `CCN(CC)c1nc(SCC(=O)NCc2ccccc2)c2ccccc2n1`, the IC50 with Influenza A virus [2] worked out at 19.2 µM. In series [3], the CC50 at 48 h was above 100 µM. The selectivity ratio in series [4] is above 5.22.

For the molecule `O=C(CNc1nc(N2CCOCC2)nc2ccccc12)NCc1ccccc1`, the CC50 at 48 h in series [5] and in series [3] was above 100 µM each time. In addition, the IC50 in the series with Influenza A virus [2] was 3.83 µM; with Influenza A virus [6], 6.05 µM. The selectivity ratio in series [4] was above 26.1.

For the molecule `O=C(CNc1nc(N2CCc3ccccc3C2)nc2ccccc12)NCc1ccccc1`, the CC50 at 48 h in series [5] came to 12.8 µM; in series [3], 29.4 µM. For the same molecule, the IC50 in the series on Influenza A virus [2] amounted to 6.84 µM; in the series on Influenza A virus [6] it was 0.12 µM. The selectivity ratio in series [4] is 4.3.

Consider `O=C(CNc1nc(N2CCc3ccccc3C2)nc2ccccc12)Nc1ccccc1`, for which the results for the CC50 at 48 h in series [5] and in series [3] were 10.7 µM and 36.6 µM, respectively. Also, the inhibition at 10 µM with Influenza A virus [1] came to 98.2%. For the same molecule, the IC50 came to 3.88 µM in the series on Influenza A virus [2] and 0.41 µM in the series with Influenza A virus [6]. The selectivity ratio in series [4] is 9.44.

Consider `NC(=O)c1ncn([C@@H]2O[C@H](CO)[C@@H](O)[C@H]2O)n1` [RIBAVIRIN], for which, in series [3], the CC50 at 48 h is above 100 µM. The selectivity ratio in series [4] was above 6.51.

Turning to `O=C(CNc1nc(N2CCCC2)nc2ccccc12)Nc1cc(Cl)cc(Cl)c1`, the CC50 at 48 h in series [5] amounted to 5.92 µM; in series [3] it was 15.9 µM. For the same molecule, the IC50 in the series on Influenza A virus [2] turned out to be 9.04 µM; in the series with Influenza A virus [6], 0.95 µM. In addition, the selectivity ratio in series [4] came out at 1.75.

These data come from ChEMBL document CHEMBL4765426, “Design, synthesis and in vitro anti-influenza A virus evaluation of novel quinazoline derivatives containing S-acetamide and NH-acetamide moieties at C-4” (Eur J Med Chem, 2020).
